Active and inactive are the calls of the source. The rule behind the calls is not given here.
How the values were obtained:
[1] = tested on: HepG2; experiment: Cytotoxicity against human HepG2 cells after 3 days by MTT assay; format: functional, cell-based; details: for IC50: HepG2, 72 h
Procedure, shortened: (§1)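 Freshly trypsinized cells were seeded at 5000-10 000 per well, and compounds were added from DMSO stocks. After 3 days of culture, attached cells were given MTT (0.5 mg/mL, 1 h) and then solubilized in DMSO. Absorbance was read at 550 nm. IC50 is the concentration that cut cell growth by 50%. Values are the mean of two to three separate experiments, each in triplicate.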

[2] = (§2) Cytotoxicity against human Hep3B cells after 3 days by MTT assay; format: functional, cell-based, Hep 3B2; details: 72 h; procedure, shortened: as §1
[3] = tested on: A549; experiment: Cytotoxicity against human A549 cells after 3 days by MTT assay; format: functional, cell-based; details: for IC50: A549, 72 h; procedure, shortened: as §1
[4] = tested on: MDA-MB-231; experiment: Cytotoxicity against human MDA-MB-231 cells after 3 days by MTT assay; format: functional, cell-based; details: for IC50: MDA-MB-231, 72 h; procedure, shortened: as §1
[5] = tested on: MCF7; experiment: Cytotoxicity against human MCF7 cells after 3 days by MTT assay; format: functional, cell-based; details: for IC50: MCF7, 72 h; procedure, shortened: as §1
[6] = tested on: Platelet; experiment: Inhibition of collagen-induced human platelet aggregation by light transmission aggregometer; format: functional, cell-based
Procedure, shortened: (§3)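 Human platelet suspension was preincubated with DMSO or compound at 37 °C for 3 min, stirring at 1200 rpm, before the activator was added. Aggregation was followed turbidimetrically in a light-transmission aggregometer.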

[7] = tested on: Platelet; experiment: Inhibition of thrombin-induced human platelet aggregation by light transmission aggregometer; format: functional, cell-based; procedure, shortened: as §3
[8] = tested on: Hep 3B2; experiment: as §2; format: functional, cell-based; procedure, shortened: as §1

`C=C1C(=O)O[C@H]2/C=C(\C)C[C@@H]3C=C(CC/C=C(\C)CC[C@H]12)C(=O)O3` gave an IC50 [1] of 10 µM, an IC50 [2] of 7.4 µM and an IC50 [3] of 9.6 µM. For the same compound, the IC50 [4] was 9.5 µM, the IC50 [5] was 9.5 µM and the IC50 [6] was 19.7 µM. It also gave an IC50 [7] greater than 100 µM.
For `C=C1CC[C@@H]2C(=C)C(=O)O[C@H]2/C=C(\C)C[C@@H]2C=C(CC[C@H]1O)C(=O)O2`, the Activity [1] was “inactive”, the Activity [8] was “inactive” and the Activity [3] was “inactive”. For the same compound, the Activity [4] was “inactive”, the Activity [5] was “inactive” and the IC50 [6] was 41.9 µM. The IC50 [7] was greater than 100 µM.
Work on `C=C1C(=O)O[C@H]2/C=C(\C)C[C@@H]3C=C(C/C=C/[C@@](C)(O)CC[C@H]12)C(=O)O3` yielded an IC50 [1] of 10 µM, an IC50 [2] greater than 10 µM and an IC50 [3] of 9.9 µM. The IC50 [4] was greater than 10 µM, the IC50 [5] was greater than 10 µM and the IC50 [6] was greater than 100 µM. It also gave an IC50 [7] of 20 µM.
With `C=C1C(=O)O[C@H]2/C=C(\C)C[C@@H]3C=C(CC[C@@H](OO)C(=C)CC[C@H]12)C(=O)O3` the Activity [1] was “inactive”, the Activity [8] was “inactive” and the Activity [3] was “inactive”. The Activity [4] was “inactive”, the Activity [5] was “inactive” and the Activity [6] was “inactive”. For the same compound, the Activity [7] was “inactive”.
In the case of `C=C1C(=O)O[C@H]2/C=C(\C)C[C@@H]3C=C(C/C=C/[C@@](C)(OO)CC[C@H]12)C(=O)O3`, the Activity [1] is reported as “inactive”, the Activity [8] is reported as “inactive” and the Activity [3] is reported as “inactive”. The Activity [4] was “inactive”, the Activity [5] was “inactive” and the IC50 [6] was greater than 100 µM. It also gave an IC50 [7] of 11.9 µM.
In the case of `C=C1CC[C@H]2C(=C)C(=O)O[C@@H]2/C=C(\C)C[C@H]2C=C(CCC1=O)C(=O)O2`, the IC50 [1] is reported as 10 µM, the IC50 [2] is reported as greater than 10 µM and the IC50 [3] is reported as greater than 10 µM. The IC50 [4] was 9.8 µM, the IC50 [5] was greater than 10 µM and the Activity [6] was “inactive”. For the same compound, the Activity [7] was “inactive”.
`CC(=O)Oc1ccccc1C(=O)O` [ASPIRIN] gave an IC50 [6] of 153 µM and an IC50 [7] greater than 100 µM.
With `COc1cccc2c1C(=O)c1c(O)c3c(c(O)c1C2=O)C[C@@](O)(C(=O)CO)C[C@@H]3O[C@H]1C[C@H](N)[C@H](O)[C@H](C)O1` [DOXORUBICIN] the IC50 [1] was 0.82 µM, the IC50 [2] was 0.48 µM and the IC50 [3] was 0.4 µM. For the same compound, the IC50 [4] was 0.07 µM.
Compound `C=C1C(=O)O[C@H]2/C=C(\C)C[C@@H]3C=C(CC[C@H]4O[C@@]4(C)CC[C@H]12)C(=O)O3` has an IC50 [1] of 10 µM, an IC50 [2] of 9.3 µM and an IC50 [3] of 8.8 µM. It also gave an IC50 [4] greater than 10 µM, an IC50 [5] greater than 10 µM and an IC50 [6] greater than 100 µM. The IC50 [7] was 4.8 µM.

— ChEMBL document CHEMBL1157510, “Bioactive cembrane diterpenoids of Anisomeles indica” (J Nat Prod, 2008)
